Activity calls are given as the source filed them. The calls are words filed in the database; no cut-off is given here.
Experiments:
[1] = biological target: T1, Amine oxidase [flavin-containing] A (Homo sapiens, UniProt P21397); test: Reversible inhibition of human MAO-A assessed as residual enzyme activity at 4 fold IC50 incubated for 15 mins and measured before dialysis by dialysis method relative to control
T1 sequence (P21397 whole entry): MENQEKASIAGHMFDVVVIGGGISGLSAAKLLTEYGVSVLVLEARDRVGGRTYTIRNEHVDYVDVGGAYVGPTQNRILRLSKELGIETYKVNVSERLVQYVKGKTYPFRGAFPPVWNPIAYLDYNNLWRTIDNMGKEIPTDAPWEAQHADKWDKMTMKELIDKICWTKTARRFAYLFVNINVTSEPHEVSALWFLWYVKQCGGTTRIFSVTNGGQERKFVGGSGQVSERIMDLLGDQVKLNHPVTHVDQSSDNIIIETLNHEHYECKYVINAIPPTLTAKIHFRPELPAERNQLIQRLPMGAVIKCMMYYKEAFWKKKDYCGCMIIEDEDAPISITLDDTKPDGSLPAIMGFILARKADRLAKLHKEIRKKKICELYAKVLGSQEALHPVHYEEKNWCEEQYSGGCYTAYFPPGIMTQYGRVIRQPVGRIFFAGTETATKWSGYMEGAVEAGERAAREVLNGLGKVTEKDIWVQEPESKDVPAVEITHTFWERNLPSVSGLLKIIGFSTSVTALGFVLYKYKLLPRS
Method in brief: (§1)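 Dialysed (MWCO 12 000) at 4 °C for 24 h against 100 mM potassium phosphate pH 7.4, 5% sucrose, buffer changed twice. Dialysed and undialysed mixtures assayed together; residual activity from triplicates.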

[2] = biological target: T2, Amine oxidase [flavin-containing] B (Homo sapiens, UniProt P27338); test: Reversible inhibition of human MAO-B assessed as residual enzyme activity at 4 fold IC50 incubated for 15 mins and measured 24 hrs post dialysis relative to control; conditions: 24.25 h, time 1455 min; method in brief: as §1
T2 sequence (P27338 whole entry): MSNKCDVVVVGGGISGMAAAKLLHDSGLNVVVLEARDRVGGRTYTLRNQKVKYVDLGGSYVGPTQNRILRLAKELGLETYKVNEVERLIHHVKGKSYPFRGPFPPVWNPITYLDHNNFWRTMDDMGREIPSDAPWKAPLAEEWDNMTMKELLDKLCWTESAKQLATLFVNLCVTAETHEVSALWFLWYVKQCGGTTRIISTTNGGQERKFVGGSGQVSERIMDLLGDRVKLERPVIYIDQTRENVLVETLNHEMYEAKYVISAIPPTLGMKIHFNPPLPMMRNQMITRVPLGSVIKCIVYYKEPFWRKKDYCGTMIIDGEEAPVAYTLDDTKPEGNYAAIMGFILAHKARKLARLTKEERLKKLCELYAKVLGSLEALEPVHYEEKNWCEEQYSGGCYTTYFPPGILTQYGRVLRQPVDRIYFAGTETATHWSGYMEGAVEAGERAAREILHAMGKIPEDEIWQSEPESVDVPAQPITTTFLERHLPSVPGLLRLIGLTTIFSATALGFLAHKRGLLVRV

Mus musculus [3] = test: Antidepressant-like activity in CD1 mouse assessed as maximum efficacy at 20 mg/kg, po administered as subchronic dose gavage for 7 days and measured 1 h post last dose by Porsolt-forced swim test; assay type: functional, organism-based; conditions: time 7.0 day
Method in brief: (§2)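 Male albino CD-1 mice (20–25 g), 12 h light/dark, food and water ad libitum. Dosed by oral gavage once daily for 7 days in 200 μL 0.5% CMC; vehicle-only controls. […] Forced swim test run 1 h after the last dose. Immobility scored every 60 s over 6 min; n = 8–12.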

[4] = biological target: T2, Amine oxidase [flavin-containing] B; test: Reversible inhibition of human MAO-B assessed as residual enzyme activity at 4 fold IC50 incubated for 15 mins and measured before dialysis relative to control; method in brief: as §1
[5] = Cytotoxicity against human HepG2 cells assessed as cell viability at 30 uM incubated for 2 hrs by MTT assay relative to control; assay type: cell-based; conditions: read-out: Activity
Method in brief: (§3)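 HepG2 human hepatoma cells; viability read by MTT assay, with 0.1% DMSO as vehicle control. Viability given as % of control, mean ± SEM (n = 3); p < 0.05 taken as significant.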

Mus musculus [6] = test: Antidepressant-like activity in CD1 mouse assessed as reduction in immobility time at 30 mg/kg, po administered via gavage for 7 days and measured 1 h post last dose by Porsolt-forced swim test; assay type: functional, organism-based; conditions: time 7.0 day; method in brief: as §2
[7] = biological target: T2, Amine oxidase [flavin-containing] B; test: Inhibition of recombinant human MAO-B expressed in baculovirus infected BTI insect cells using p-tyramine as substrate incubated for 30 mins by Amplex red reagent based fluorescence analysis; assay type: cell-based
[8] = Cytotoxicity against human HepG2 cells assessed as cell viability at 15 uM incubated for 2 hrs by MTT assay relative to control; assay type: cell-based; conditions: read-out: Activity; method in brief: as §3
[9] = biological target: T1, Amine oxidase [flavin-containing] A; test: Reversible inhibition of human MAO-A assessed as residual enzyme activity at 4 fold IC50 incubated for 15 mins and measured 24 hrs post dialysis by dialysis method relative to control; conditions: 24.25 h, time 1455 min; method in brief: as §1
Mus musculus [10] = test: Antidepressant-like activity in CD1 mouse assessed as reduction in immobility time at 30 mg/kg, po administered via gavage as single dose measured after 1 hr by Porsolt-forced swim test; assay type: functional, organism-based
[11] = Cytotoxicity against human HepG2 cells assessed as cell viability at 7.5 uM incubated for 2 hrs by MTT assay relative to control; assay type: cell-based; conditions: read-out: Activity; method in brief: as §3
[12] = Effect on locomotor activity in CD1 mouse assessed as total distance traveled at 30 mg/kg, po administered via gavage for 7 days by open field test; assay type: ADME, organism-based; conditions: in vivo, 168 h, time 7 day
Method in brief: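 Each mouse placed in the centre of a 50 × 50 × 30 cm black box and video-tracked; total distance travelled over 5 min; n = 8–10.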

[13] = biological target: T1, Amine oxidase [flavin-containing] A; test: Inhibition of recombinant human MAO-A expressed in baculovirus infected BTI insect cells using p-tyramine as substrate incubated for 30 mins by Amplex red reagent based fluorescence analysis
[14] = Ex vivo inhibition of MAOA in CD1 mouse brain homogenates assessed as 5-HT levels at 30 mg/kg, po administered as subchronic dose via gavage for 7 days and measured 1 hr post last dose by ELISA kit method (reference value: 0.78 +/- 0.01 ug/g); assay type: functional; conditions: time 7 day
[15] = Selectivity index, ratio of Ki for inhibition of recombinant human MAO-A to Ki for inhibition of recombinant human MAO-B using p-tyramine as substrate
[16] = Ex vivo inhibition of MAOA in CD1 mouse brain homogenates assessed as assessed as inhibition of dopamine deamination by measuring DOPAC metabolite levels at 30 mg/kg, po administered as single acute dose via gavage and measured after 1 hr by HPLC analysis (reference value: 1.22 +/- 0.2 ug/g); assay type: functional
[17] = Ex vivo inhibition of MAOA in CD1 mouse brain homogenates assessed as assessed as inhibition of 5-HT deamination by measuring 5-HIAA metabolite levels at 30 mg/kg, po administered as single acute dose via gavage and measured after 1 hr by HPLC analysis (reference value: 0.28 +/- 0.011 ug/g); assay type: functional
[18] = Ex vivo inhibition of MAOA in CD1 mouse brain homogenates assessed as dopamine levels at 30 mg/kg, po administered as single acute dose via gavage and measured after 1 hr by ELISA kit method (reference value: 7.08 +/- 0.58 ug/g); assay type: functional
[19] = Permeability of compound in PBS/EtOH buffer (70:30) at 25 ug/ml incubated for 16 hrs by UV plate reader based PAMPA-BBB
[20] = Ex vivo inhibition of MAOA in CD1 mouse brain homogenates assessed as 5-HT levels at 30 mg/kg, po administered as single acute dose via gavage and measured after 1 hr by ELISA kit method (reference value: 0.80 +/- 0.006 ug/g); assay type: functional
[21] = Ex vivo inhibition of MAOA in CD1 mouse brain homogenates assessed as MAOA level at 30 mg/kg, po administered as subchronic dose via gavage for 7 days and measured 1 hr post last dose by monoamine oxidase assay (reference value: 0.40 +/- 0.005 nmol/min/mg); assay type: functional; conditions: time 7 day
[22] = Ex vivo inhibition of MAOA in CD1 mouse brain homogenates assessed as MAOA level at 30 mg/kg, po administered as single acute dose via gavage and measured after 1 hr by monoamine oxidase assay (reference value: 0.40 +/- 0.012 nmol/min/mg); assay type: functional
[23] = Ex vivo inhibition of MAOA in CD1 mouse brain homogenates assessed as inhibition of 5-HT deamination by measuring 5-HIAA metabolite levels by using at 30 mg/kg, po administered as subchronic dose via gavage for 7 days and measured 1 hr post last dose by HPLC analysis (reference value: 0.18 +/- 0.01 ug/g); assay type: functional; conditions: time 7 day
[24] = biological target: T1, Amine oxidase [flavin-containing] A; test: Irreversible inhibition of human MAO-A assessed as residual enzyme activity at 4 fold IC50 incubated for 15 mins and measured before dialysis relative to control
Method in brief: (§4)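 Recombinant hMAO-A (1 U/mL) was preincubated with inhibitor for 15 min at 37 °C in 0.05 M potassium phosphate, pH 7.4, with 5% sucrose and 1% DMSO. It was then dialyzed at 4 °C against 100 mM potassium phosphate, pH 7.4, 5% sucrose (12 000 MWCO), with buffer replaced twice over 24 h. Dialyzed and undialyzed mixtures were assayed together for MAO-A activity, in triplicate; residual activity is given as mean ± SEM.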

[25] = biological target: T1, Amine oxidase [flavin-containing] A; test: Irreversible inhibition of human MAO-A assessed as residual enzyme activity at 4 fold IC50 incubated for 15 mins and measured 24 hrs post dialysis relative to control; conditions: 24.25 h, time 1455 min; method in brief: as §4

SMILES	Activity [1]	Activity [2]	Activity [4]	viability at 2 h, 30 µM [5]	Activity (Mus musculus [6])	Ki [7]	viability at 2 h, 15 µM [8]	Activity [9]	Activity (Mus musculus [10])	viability at 2 h, 7.5 µM [11]	Activity [12]	Ki [13]	Activity [14]	Ratio Ki [15]	Activity [16]	Activity [17]	Activity [18]	Papp at 16 h, 25 ug/ml [19]	Activity [20]	Activity [21]	also measured
COc1ccc(C(/C=C/c2cccc(OC)c2OC)=N/NC(=O)Cn2c(=O)oc3ccc(Cl)cc32)cc1	20.16%	95.21%	82.37%	88.5%	Active	1850 µM	99.1%	93.57%	Active	118%	Non-Toxic	0.01 µM									Activity (Mus musculus [3]): inactive
COc1ccc(C2CC(c3ccccc3)=NN2C(=O)Cn2c(=O)oc3ccccc32)cc1OC (centres undefined)	23.11%	94.8%	78.9%	85.3%	Active	20 µM	88.2%	94%	inactive	90.4%	Non-Toxic	0.009 µM	1.04 µg/g	4.55 10^-5No_unit	1.23 µg/g	0.32 µg/g	7.08 µg/g	9.44 ×10⁻⁶ cm/s	0.91 µg/g	0.27 nmol/min/mg	Activity [22]: 0.28 nmol/min/mg; Activity [23]: 0.24 µg/g
COc1ccc(C2=NN(C(=O)Cn3c(=O)oc4ccccc43)C(c3ccccc3Cl)C2)cc1 (centres undefined)	18.11%	91.5%	78.2%	85%	Active	1.25 µM	90%	90.16%	Active	91.2%	Non-Toxic	0.001 µM	1.19 µg/g	8 10^-4No_unit	1.24 µg/g	0.35 µg/g	7.1 µg/g	11 ×10⁻⁶ cm/s	0.98 µg/g	0.24 nmol/min/mg	Activity [22]: 0.25 nmol/min/mg; Activity [23]: 0.31 µg/g
COc1cccc(C2CC(c3ccccc3)=NN2C(=O)Cn2c(=O)oc3ccccc32)c1 (centres undefined)	24.55%	92.25%	85%	77.3%	Active	8.25 µM	88.3%	91.74%	inactive	96.2%	Non-Toxic	0.008 µM	1.01 µg/g	0.00097	1.23 µg/g	0.32 µg/g	7.08 µg/g	8.9 ×10⁻⁶ cm/s	0.88 µg/g	0.29 nmol/min/mg	Activity [22]: 0.31 nmol/min/mg; Activity [23]: 0.24 µg/g
C#CCN(C)[C@H](C)Cc1ccccc1 [SELEGILINE]				84%			87.2%			90%											Activity [24]: 89.96%; Activity [25]: 90.01%

From ChEMBL document CHEMBL4706681, “New 2-Pyrazoline and Hydrazone Derivatives as Potent and Selective Monoamine Oxidase A Inhibitors” (J Med Chem, 2021)
